Laboratory results published in ChEMBL document CHEMBL2396655, “Design, synthesis, and biological evaluation of (E)-N-aryl-2-arylethenesulfonamide analogues as potent and orally bioavailable microtubule-targeted anticancer agents” (J Med Chem, 2013).
pIC50: −log10 of the molar value. Calls of active or inactive are those of the source. The calls are words filed in the database; no cut-off is given here.

Key:
DU-145 [1] = assay: Mitotoic arrest in human DU145 cells assessed as presence of micronucleated cells at 25 nM after 24 hrs by FITC and propidium iodide staining-based confocal laser microscopic analysis; type: functional, cell-based
Outline: (§1)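 DU145 cells grown on glass coverslips, exposed to 0.025 μM for 24 h, fixed in 4% paraformaldehyde, permeabilized in PBS with 10% FBS/0.1% Triton X-100, stained with FITC-conjugated anti-α-tubulin (DM1A, 1 h, 37 °C) and propidium iodide (1 μg/mL, 5 min), then imaged by confocal microscopy (60× objective, XYZ-sectioning); DMSO-treated cells as vehicle.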

CCRF-CEM = assay: Resistance factor, ratio of GI50 for multidrug-resistant human CEM/C2 cells to GI50 for human CEM cells; type: functional
Plasma [2] = assay: Plasma protein binding in dog at 10 to 50 uM by equilibrium dialysis; type: ADME, cell-free, Canis lupus familiaris
MDCK = assay: Apparent permeability from apical to basolateral side in MDCK cells expressing MDR-1 at 10 uM after 90 mins by LC-MS/MS analysis; type: ADME, cell-based, Canis lupus familiaris; conditions: dog, 1.5 h
Outline: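 MDCK-MDR1 (Pgp-expressing) monolayers were used 3–4 days post-seeding, only if TEER exceeded 1000 Ω·cm² before and after the run. Compound starting concentration was 10 μM. Transport was measured A→B and B→A over 90 min and quantified by LC/MS/MS. Apparent permeabilities gave the efflux ratio.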

BT-474 = assay: Cytotoxicity against human BT474 cells after 96 hrs by trypan blue exclusion assay; type: functional; conditions: BT-474, 96 h
Outline: (§2)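 Cells were grown in DMEM or RPMI with 10% FBS and plated at 2.5×10⁴ cells/well in 12-well dishes. Compounds were added 24 h later at various concentrations. After 96 h, viable cells were counted by trypan blue exclusion from duplicate wells. Results are the mean of two independent experiments.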

DU-145 [3] = assay: Mitotoic arrest in human DU145 cells assessed as complete loss of coordination in mitotic spindle assembly at 25 nM after 24 hrs by FITC and propidium iodide staining-based confocal laser microscopic analysis; type: functional, cell-based; outline: as §1
MES-SA = assay: Resistance factor, ratio of GI50 for multidrug-resistant human MES-SA/Dx5 cells to GI50 for human MES-SA cells; type: functional
Mus musculus [4] = assay: Clearance in ICR mouse at 5 mg/kg, iv by LC-MS/MS analysis; type: ADME, organism-based; parameters: dose 5 mg/kg, route intravenous; conditions: in vivo
Outline: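 Male ICR mice, 6–8 weeks old, N=3 per group. Single 5 mg/kg dose in NMP:PEG300:water (1:4:5 v/v), given as IV bolus or oral gavage. Serial arterial blood was drawn through a carotid cannula at 2–360 min. Plasma was protein-precipitated with acetonitrile containing internal standard and assayed by LC/MS/MS. Parameters were derived by noncompartmental analysis.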

2008 [5] = assay: Growth inhibition of human 2008 cells; type: functional
[6] = Cytotoxicity against human Caco2 cells after 1 hr by Alamar Blue assay; type: cell-based; conditions: Caco-2 cells, read-out: LD50
Plasma [7] = assay: Plasma protein binding in rat at 10 to 50 uM by equilibrium dialysis; type: ADME, cell-free
K562 = assay: Cytotoxicity against human K562 cells after 96 hrs by trypan blue exclusion assay; type: functional, cell-based; outline: as §2
2008 [8] = assay: Resistance factor, ratio of GI50 for paclitaxel-resistant human 2008/17/4 cells to GI50 for human 2008 cells; type: functional
DU-145 [9] = assay: Mitotoic arrest in human DU145 cells assessed as rosette of condensed DNA without mitotic spindle at 25 nM after 24 hrs by FITC and propidium iodide staining-based confocal laser microscopic analysis; type: functional, cell-based; outline: as §1
A-431 = assay: Cytotoxicity against human A431 cells after 96 hrs by trypan blue exclusion assay; type: functional; conditions: A-431, 96 h; outline: as §2
Tubulin (Homo sapiens) = Tubulin (Homo sapiens) (UniProt P68371+Q9H4B7+P0DPH7+P68366+Q13509+Q71U36+P04350+Q3ZCM7+P07437+P68363+Q9BQE3+Q6PEY2+Q13885+Q9BVA1+Q9BUF5); assay: Inhibition of tubulin polymerization in human DU145 cells at 10 to 50 nM pretreated with paclitaxel for 24 hrs followed by compound treatment for 4 hrs by Western blotting analysis; type: cell-based; conditions: DU-145
Outline: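 DU145 cells were plated at 1.0×10⁴/well and treated for 24 h. Alternatively, cells were pretreated with paclitaxel for 24 h, then exposed to compound for 4 h. Cells were lysed in hypotonic buffer (1 mM MgCl₂, 2 mM EGTA, Tris pH 6.6, 0.5% NP40, protease inhibitors) and spun 10 min at 14,000 rpm. Pellet (polymerized) and supernatant (soluble) fractions were blotted for α-tubulin.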

DU-145 [10] = assay: Induction of apoptosis in human DU145 cells assessed as caspase activation at 10 to 20 nM after 24 to 72 hrs by Western blotting analysis; type: functional, cell-based
DU-145 [11] = assay: Cell cycle arrest in human DU145 cells assessed as accumulation at G2/M phase after 24 hrs by propidium iodide staining-based FACS flow cytometric analysis; type: functional
Outline: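 DU145 cells were plated at 1.0×10⁶ per dish in DMEM/10% FBS and treated 24 h later with increasing concentrations. After 24 h, attached and floating cells were pooled and fixed in ice-cold 70% ethanol for at least 24 h. Cells were stained with propidium iodide (50 μg/mL) plus RNase A for 30 min at 37 °C, then read on a FACScan with cell-cycle modelling.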

Mus musculus [12] = assay: Volume of distribution at steady state in ICR mouse at 5 mg/kg, iv by LC-MS/MS analysis; type: ADME, organism-based; parameters: dose 5 mg/kg, route intravenous; conditions: in vivo
Outline: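 Male ICR mice, 6–8 weeks old (N=3 per group), with a carotid artery cannula implanted one day before dosing. Dosed at 5 mg/kg in NMP:PEG300:water (1:4:5) as an IV bolus or by oral gavage. Blood drawn at 2–360 min; plasma protein-precipitated with acetonitrile containing internal standard, assayed by LC/MS/MS; noncompartmental analysis.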

Liver = assay: Metabolic stability in dog liver S9 fraction assessed as compound remaining at 10 uM after 1 hr by LC-MS/MS analysis; type: ADME, subcellular, Canis lupus familiaris; conditions: s9, 1 h
Outline: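 Compound at 10 μM was incubated with rat, dog or human liver S9 fraction (1 mg/mL) for 0, 30 and 60 min. Parent remaining at 1 h was quantified by LC-MS/MS.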

Tubulin (Sus scrofa) [13] = molecular target: T1, Tubulin (Sus scrofa) (UniProt P02554+P02550); assay: Competitive binding affinity to pig brain tubulin paclitaxel binding site at 0.1 to 100 uM after 1 hr by mass spectrophotometric analysis in presence of paclitaxel and GTP
Outline: (§3)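 Porcine brain tubulin (1.0 mg/mL) in PIPES 80 mM, MgCl₂ 2 mM, EGTA 0.5 mM, pH 6.9, at 37 °C. […] Competitor was 0.1–100 μM for 1 h. Unbound ligand in the 30 kDa ultrafiltrate was measured by MS. Runs were in triplicate; IC50 came from a Hill fit.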

[14] = Cytotoxicity against human U87 cells after 96 hrs by sulforhodamine B assay; type: functional, cell-based, U-87MG ATCC; conditions: U-87 MG
Tubulin (Sus scrofa) [15] = molecular target: T1, Tubulin (Sus scrofa); assay: Competitive binding affinity to pig brain tubulin vinblastine binding site at 0.1 to 100 uM after 1 hr by mass spectrophotometric analysis in presence of vinblastine; outline: as §3

COc1cc(OC)c(/C=C/S(=O)(=O)Nc2ccc(OC)c(N)c2)c(OC)c1
Activity (DU-145 [1]): Active | RatioGI50 (CCRF-CEM): 1 | PPB (Plasma [2]): 98.48% | Papp (MDCK): 9.1 ×10⁻⁶ cm/s | GI50 (BT-474): 0.01 µM | Activity (DU-145 [3]): Active | RatioGI50 (MES-SA): 1.6 | CL (Mus musculus [4]): 41.3 mL/min/kg | GI50 2008 [5]: 0.006 µM | CC50 at 1 h [6]: > 1000 µM | PPB (Plasma [7]): 99.73% | Activity (K562): Dose-dependent effect | GI50 (K562; K562, 96 h): 0.003 µM | pIC50 (K562; K562, 96 h): 8.52 | RatioGI50 2008 [8]: 1 | Activity (DU-145 [9]): Active | GI50 (A-431): 0.005 µM | inhibition (Tubulin (Homo sapiens)): Active | Activity (DU-145 [10]): Active | Activity (DU-145 [11]): Dose-dependent effect | Vdss (Mus musculus [12]): 2.13 L/kg | Stability (Liver): 57% | Activity (Tubulin (Sus scrofa) [13]): inactive | pIC50 [14]: 8.05 | Activity (Tubulin (Sus scrofa) [15]): inactive
